Here are results for 10 molecules from ChEMBL document CHEMBL1150579, “Anti-lipid-peroxidative principles from Tournefortia sarmentosa” (J Nat Prod, 2002).

For orientation: IC50 means the concentration that inhibits the measured activity by half. High values mean a need for much substance, low ones inhibition by little substance.

Test [1] can be described thus: Antioxidant activity against Cu2+-induced lipid peroxidation in human plasma LDL preincubated for 1 hr before Cu2+ challenge. It counts as functional, cell-free. The essentials: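 LDL from fasting plasma of healthy adult men not taking vitamin supplements. LDL was preincubated with compound at 37 °C for 1 h. Oxidation was started with CuSO4 (final 10 µM) and run for 2 h at 37 °C, shaken at 120 rpm. Conjugated dienes in the supernatant were read at 232 nm. IC50 is the concentration giving 50% inhibition of diene formation, taken from concentration curves.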

Test [2] in a line: Antioxidant activity against Cu2+-induced lipid peroxidation in human plasma LDL preincubated for 1 hr before Cu2+ challenge relative to probucol. It counts as functional, cell-free. The essentials:
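Same Cu2+-induced human LDL assay as above, with 1 h compound preincubation, 10 µM CuSO4 for 2 h at 37 °C, and conjugated dienes read at 232 nm. Probucol (10 µM, in 10% ethanol) was the positive control, with its potency set at 1.0. Relative potency = IC50(probucol)/IC50(compound).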

Take `O=C(O)/C=C/c1ccc(O)c2c1C=Cc1cc(O)c(O)cc1O2` [TOURNEFOLIC ACID B]: in test [1], the half-inhibitory concentration (IC50) is 2.32 µM. In addition, the Activity in test [2] turned out to be 1.9.

As for `O=C(O)/C=C/c1ccc(O)c2oc(-c3ccc(O)c(O)c3)cc12` [TOURNEFOLIC ACID A], the IC50 in test [1] is 4.81 µM. In test [2], this molecule showed an Activity of 1.1.

`O=C(O)/C=C/c1ccc(O)c(O)c1/C=C/c1ccc(O)c(O)c1` [SALVIANOLIC ACID F] came in with an IC50 in test [1] of 5.44 µM. The molecule also came in with an Activity in test [2] of 0.8.

`CC(C)(Sc1cc(C(C)(C)C)c(O)c(C(C)(C)C)c1)Sc1cc(C(C)(C)C)c(O)c(C(C)(C)C)c1` [PROBUCOL] showed a half-maximal inhibitory concentration (IC50) in test [1] of 4.3 µM.

`O=Cc1ccc(O)c2oc(-c3ccc(O)c(O)c3)cc12` [TOURNEFOLAL] came in with an IC50 in test [1] of 4.7 µM. Also, in test [2], the Activity came to 1.09.

For `O=C(/C=C/c1ccc(O)c(O)c1)O[C@H](Cc1ccc(O)c(O)c1)C(=O)O` [ROSMARINIC ACID], in test [1], inhibition was half-maximal at 1.81 µM (IC50). The molecule also had an Activity in test [2] of 2.2.

For `O=C(/C=C/c1ccc(O)c2c1[C@H](C(=O)O)[C@@H](c1ccc(O)c(O)c1)O2)O[C@H](Cc1ccc(O)c(O)c1)C(=O)O` [LITHOSPERMIC ACID], it took 1 µM to reach half-maximal inhibition in test [1] (IC50). The Activity in test [2] was 4.3.

Molecule `CCOC(=O)/C=C/c1ccc(O)c2c1C=Cc1cc(O)c(O)cc1O2` [TOURNEFOLIC ACID B ETHYL ESTER] returned an IC50 in test [1] of 0.51 µM. In test [2], this molecule had an Activity of 8.6.

Consider `O=C(/C=C/c1ccc(O)c2c1C=Cc1cc(O)c(O)cc1O2)O[C@H](Cc1ccc(O)c(O)c1)C(=O)O` [ISOSALVIANOLIC ACID C], for which the IC50 in test [1] stood at 2.72 µM. Further, the Activity in test [2] came out at 1.6.

In the case of `O=C(/C=C/c1ccc(O)c(O)c1/C=C/c1ccc(O)c(O)c1)O[C@H](Cc1ccc(O)c(O)c1)C(=O)O` [SALVIANOLIC ACID A], the 50% inhibitory concentration (IC50) in test [1] was 0.59 µM. Also, the Activity in test [2] was determined as 7.3.
